Data on seven molecules can be found in ChEMBL document CHEMBL3784921, “Mimicking of Arginine by Functionalized N(ω)-Carbamoylated Arginine As a New Broadly Applicable Approach to Labeled Bioactive Peptides: High Affinity Angiotensin, Neuropeptide Y, Neuropeptide FF, and Neurotensin Receptor Ligands As Examples” (J Med Chem, 2016).

The target of series [1] is T1, Neurotensin receptor type 1 (Homo sapiens, UniProt P30989). As to the kind of experiment: Displacement of [3H]-{Nomega-[N-(4-propanoylaminobutyl)aminocarbonyl]}Arg-Arg-ProTyr-Ile-Leu-OH Tris(hydrotrifluoroacetate) from NTSR1 in human HT-29 cells after 2 hrs by liquid scintillation counting. Type of series: cell-based.
T1 sequence (P30989 whole entry, the tested form may be a part): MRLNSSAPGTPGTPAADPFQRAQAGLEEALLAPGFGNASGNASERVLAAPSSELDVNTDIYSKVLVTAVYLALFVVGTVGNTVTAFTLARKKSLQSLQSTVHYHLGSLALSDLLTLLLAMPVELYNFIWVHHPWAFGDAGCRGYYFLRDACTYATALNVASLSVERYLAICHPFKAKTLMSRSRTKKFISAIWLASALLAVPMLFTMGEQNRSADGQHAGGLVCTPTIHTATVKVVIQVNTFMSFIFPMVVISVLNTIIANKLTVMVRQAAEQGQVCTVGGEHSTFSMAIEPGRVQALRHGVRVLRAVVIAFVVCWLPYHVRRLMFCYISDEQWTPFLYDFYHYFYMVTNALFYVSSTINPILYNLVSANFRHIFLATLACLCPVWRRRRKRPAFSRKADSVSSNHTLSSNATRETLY
The target of series [2] is Neurotensin receptor type 2 (Homo sapiens, UniProt O95665). As to the kind of experiment: Displacement of [3H]NT(8 to 13 residues) from human NTSR2 expressed in HEK293 cell membranes.
Neurotensin receptor type 2, sequence (O95665 whole entry, the tested form may be a part): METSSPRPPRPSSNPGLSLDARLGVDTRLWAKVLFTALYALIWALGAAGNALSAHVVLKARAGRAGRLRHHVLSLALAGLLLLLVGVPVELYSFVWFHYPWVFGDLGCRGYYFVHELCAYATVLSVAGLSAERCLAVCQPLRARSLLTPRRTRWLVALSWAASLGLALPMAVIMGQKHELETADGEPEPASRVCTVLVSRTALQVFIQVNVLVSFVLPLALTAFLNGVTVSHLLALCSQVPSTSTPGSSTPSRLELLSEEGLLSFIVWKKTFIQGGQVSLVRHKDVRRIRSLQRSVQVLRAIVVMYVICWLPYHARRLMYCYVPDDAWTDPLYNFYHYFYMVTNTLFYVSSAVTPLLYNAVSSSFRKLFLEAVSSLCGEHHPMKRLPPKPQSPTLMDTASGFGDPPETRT
Series [3] is described as follows: Drug degradation in human HT-29 cells at 50 uM after 2 hrs by reversed-phase HPLC analysis. The conditions noted are these: read-out: Drug degradation. Type of series: ADME, cell-based. The procedure, abridged:
(§1)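 Stability tested under binding-assay conditions for up to 6 h: AT1 ligands with CHO-hAT1 cells and NTSR1 ligands with HT-29 cells. Samples analysed by reversed-phase HPLC chromatography.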

For series [4], the target named is T1, Neurotensin receptor type 1. As to the kind of experiment: Agonist activity at NTSR1 in human HT-29 cells assessed as induction of intracellular Ca2+ mobilization by fura-2 dye-based spectrofluorimetric analysis. Type of series: functional, cell-based. The conditions noted are these: read-out: EC50.
Series [5] is described as follows: Drug degradation in human HT-29 cells at 50 uM after 6 hrs by reversed-phase HPLC analysis. The conditions noted are these: read-out: Drug degradation. Type of series: ADME, cell-based. The gist of the method: as §1
The nature of series [6]: Chemical stability of compound at 200 uM at pH 7 at 21 degC after 24 to 48 hrs by reversed-phase HPLC analysis. The conditions noted are these: buffer, pH 7, 200 µM. The format is physicochemical. The gist of the method: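 Peptide incubated in phosphate buffer (PBS), pH 7.0, 21 °C, for 24 or 48 h. Remaining intact peptide assessed by reversed-phase HPLC chromatograms.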

Series [7] deals with T1, Neurotensin receptor type 1. Briefly: Displacement of [3H]-{Nomega-[N-(4-propanoylaminobutyl)aminocarbonyl]}Arg-Arg-ProTyr-Ile-Leu-OH Tris(hydrotrifluoroacetate) from human NTSR1 transfected in CHO cells co-expressing Galpha16-mtAEQ after 2 hrs by liquid scintillation counting. Type of series: cell-based.
Series [8] deals with T2, Type-1 angiotensin II receptor (Homo sapiens, UniProt P30556).
T2 sequence (P30556 whole entry): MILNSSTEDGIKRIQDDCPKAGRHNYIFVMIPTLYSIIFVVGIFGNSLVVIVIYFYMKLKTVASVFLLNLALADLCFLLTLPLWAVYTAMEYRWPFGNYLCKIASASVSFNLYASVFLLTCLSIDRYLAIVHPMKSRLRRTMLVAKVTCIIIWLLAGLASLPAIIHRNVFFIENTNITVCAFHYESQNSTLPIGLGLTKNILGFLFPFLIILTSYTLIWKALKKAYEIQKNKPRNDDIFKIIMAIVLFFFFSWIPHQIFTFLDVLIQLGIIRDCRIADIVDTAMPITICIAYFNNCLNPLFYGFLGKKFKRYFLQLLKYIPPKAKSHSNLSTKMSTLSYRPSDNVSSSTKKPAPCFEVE
As to the kind of experiment: biochemical.

Series [9] is described as follows: Binding affinity to AT1 receptor natively expressed in rat mesangial cells. The format is cell-based.
Series [10] has as its target T2, Type-1 angiotensin II receptor. Briefly: Displacement of [3H]-Asp-{Nomega-[N-(4-propanoylaminobutyl)aminocarbonyl]}Arg-ValTyr-Ile-His-Pro-Phe-OH Tris(hydrotrifluoroacetate) from human AT1 receptor transfected in CHO cells co-expressing Galpha16-mtAEQ after 2 hrs by liquid scintillation counting. Type of series: cell-based.
The target is the same in series [11]. As to the kind of experiment: Displacement of [3H]-Angiotensin 2 from human AT1 receptor transfected in CHOK1 cells preincubated for 30 mins with bovine serum albumin followed by radioligand addition by liquid scintillation counting. Type of series: cell-based, CHO-K1.
Series [12] addresses T3, Neuropeptide FF receptor 2 (Homo sapiens, UniProt Q9Y5X5). Briefly: Binding affinity to human NPFF2 receptor expressed in CHO cell membranes after 1 hr by liquid scintillation spectrophotometric counting.
Series [13] concerns the target T3, Neuropeptide FF receptor 2. Briefly: Displacement of [3H]EYE from human NPFF2 receptor expressed in CHO cell membranes after 1 hr by liquid scintillation spectrophotometric counting.
Series [14] deals with T1, Neurotensin receptor type 1. As to the kind of experiment: biochemical.
For series [15] the target is unchanged. As to the kind of experiment: Binding affinity to human NTSR1 receptor transfected in CHO cells co-expressing Galpha16-mtAEQ after 2 hrs by liquid scintillation counting. The format is cell-based.
The target is the same in series [16]. As to the kind of experiment: biochemical. The source holds these as a separate data set.
Series [17] is described as follows: Drug degradation in CHO cells expressing human AT1 receptor at 50 uM after 2 hrs by reversed-phase HPLC analysis. Type of series: ADME, cell-based, Cricetulus griseus. The conditions noted are these: chinese hamster, read-out: Drug degradation. The gist of the method: as §1
Series [18] in a line: Drug degradation in CHO cells expressing human AT1 receptor at 50 uM after 6 hrs by reversed-phase HPLC analysis. The format is ADME, cell-based, Cricetulus griseus. The conditions noted are these: chinese hamster, read-out: Drug degradation. The procedure, abridged:
as §1

In series [19] the target is T2, Type-1 angiotensin II receptor. Briefly: Agonist activity at human AT1 receptor transfected in CHO cells co-expressing Galpha16-mtAEQ assessed as induction of intracellular Ca2+ mobilization by bioluminescence assay. The format is functional, cell-based.
Series [20] is described as follows: Chemical stability of compound at 150 uM at pH 7 at 21 degC after 24 to 48 hrs by reversed-phase HPLC analysis. Type of series: physicochemical. The conditions noted are these: buffer, pH 7, 150 µM. The gist of the method:
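Peptide incubated in phosphate buffer (PBS), pH 7.0, 21 °C, for 24 or 48 h. Remaining intact peptide assessed from reversed-phase HPLC chromatograms.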

*1 amine or outer side, *2 acyl side, *3 side chain or, on linkers, in order; H or OH if unused. Where a SMILES comes first, the peptide text is derived from it. [ ]: non-standard residue; d: D form. X1 = CCC(=O)NCCCCNC(=O)/N=C(\N)NCCC[C@H](N[*:1])C(=O)[*:2] Bounds are passed on as bounds.

T3 sequence (Q9Y5X5 whole entry): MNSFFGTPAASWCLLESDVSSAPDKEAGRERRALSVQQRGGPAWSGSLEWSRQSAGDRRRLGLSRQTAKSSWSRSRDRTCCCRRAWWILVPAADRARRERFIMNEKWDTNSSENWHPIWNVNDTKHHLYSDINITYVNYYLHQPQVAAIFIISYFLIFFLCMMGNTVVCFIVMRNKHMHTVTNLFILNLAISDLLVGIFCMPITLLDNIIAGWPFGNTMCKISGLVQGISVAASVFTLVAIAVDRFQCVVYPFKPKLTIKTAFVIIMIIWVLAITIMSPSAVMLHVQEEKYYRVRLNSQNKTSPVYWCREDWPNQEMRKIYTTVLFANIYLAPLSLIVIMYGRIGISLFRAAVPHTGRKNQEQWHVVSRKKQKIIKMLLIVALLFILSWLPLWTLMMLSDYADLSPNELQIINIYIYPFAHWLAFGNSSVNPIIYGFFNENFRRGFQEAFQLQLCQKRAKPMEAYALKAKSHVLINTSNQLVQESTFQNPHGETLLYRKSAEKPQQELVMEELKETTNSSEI

Regarding `CCC(=O)NCCCCNC(=O)/N=C(\N)NCCC[C@H](N)C(=O)N[C@@H](CCCNC(=N)N)C(=O)N1CCC[C@H]1C(=O)N[C@@H](Cc1ccc(O)cc1)C(=O)N[C@H](C(=O)N[C@@H](CC(C)C)C(=O)O)[C@@H](C)CC.O=C(O)C(F)(F)F.O=C(O)C(F)(F)F.O=C(O)C(F)(F)F` (H-[X1]RPYIL-OH), the concentration for half-maximal inhibition (IC50) in series [1] is 1.35 nM. The results for the inhibitory constant (Ki) in series [1], in series [2] and in [7] were 0.47 nM, 2.5 nM and 0.63 nM, respectively. The metabolised at 2 h, 50 µM in [3] is < 4%. In addition, in series [4], the EC50 is 2 nM. For the same molecule, the metabolised at 6 h, 50 µM in series [5] is < 4%. In addition, the Stability entry in [6] was “Stable”.

In the case of `O=C(O)C(F)(F)F.O=C(O)C(F)(F)F.O=C(O)C(F)(F)F.[3H]CC([3H])C(=O)NCCCCNC(=O)/N=C(\N)NCCC[C@H](NC(=O)[C@@H](N)CC(=O)O)C(=O)N[C@H](C(=O)N[C@@H](Cc1ccc(O)cc1)C(=O)N[C@H](C(=O)N[C@@H](Cc1cnc[nH]1)C(=O)N1CCC[C@H]1C(=O)N[C@@H](Cc1ccccc1)C(=O)O)[C@@H](C)CC)C(C)C` (stereo not given in full), the values for the Kd in [8] and in [9] were 0.94 nM and 1.5 nM, respectively.

`CCOc1nc2cccc(C(=O)O)c2n1Cc1ccc(-c2ccccc2-c2nnn[nH]2)cc1`: in series [10], the IC50 was 10.7 nM and the affinity corresponds to a Ki of 3.5 nM. Also, the IC50 in series [11] stood at 0.69 nM.

In [12], H-EYWSLAAPQRF-NH2 yielded a dissociation constant (Kd) of 0.54 nM. In series [13], the inhibition constant Ki came out at 0.53 nM.

`O=C(O)C(F)(F)F.O=C(O)C(F)(F)F.O=C(O)C(F)(F)F.[3H]CC([3H])C(=O)NCCCCNC(=O)/N=C(\N)NCCC[C@H](N)C(=O)N[C@@H](CCCNC(=N)N)C(=O)N1CCC[C@H]1C(=O)N[C@@H](Cc1ccc(O)cc1)C(=O)N[C@H](C(=O)N[C@@H](CC(C)C)C(=O)O)[C@@H](C)CC` (stereo not given in full): the dissociation constant Kd in [14] worked out at 0.44 nM; in series [15], 0.58 nM; in series [16], 0.51 nM.

As to `CCC(=O)NCCCCNC(=O)/N=C(\N)NCCC[C@H](NC(=O)[C@@H](N)CC(=O)O)C(=O)N[C@H](C(=O)N[C@@H](Cc1ccc(O)cc1)C(=O)N[C@H](C(=O)N[C@@H](Cc1cnc[nH]1)C(=O)N1CCC[C@H]1C(=O)N[C@@H](Cc1ccccc1)C(=O)O)[C@@H](C)CC)C(C)C.O=C(O)C(F)(F)F.O=C(O)C(F)(F)F.O=C(O)C(F)(F)F` (H-D[X1]VYIHPF-OH), in [10], the half-maximal inhibitory concentration (IC50) is 2.19 nM and the inhibitory constant (Ki) was 0.71 nM. Moreover, in [17], the metabolised at 2 h, 50 µM was < 5.5%. In addition, the metabolised at 6 h, 50 µM in [18] was < 2%. For the same molecule, the Stability result in series [6] was “Stable”. In series [19], the concentration for a half-maximal effect (EC50) was 1.1 nM.

`CC[C@H](C)[C@H](NC(=O)[C@H](Cc1ccc(O)cc1)NC(=O)[C@@H]1CCCN1C(=O)[C@H](CCCNC(=N)N)NC(=O)[C@@H](N)CCCN/C(N)=N/C(=O)NCCCCNC(=O)CCCCCN1\C(=C/C=C/C=C/C2=[N+](C)c3ccccc3C2(C)C)C(C)(C)c2ccccc21)C(=O)N[C@@H](CC(C)C)C(=O)O.O=C(O)C(F)(F)F.O=C(O)C(F)(F)F.O=C(O)C(F)(F)F.O=C(O)C(F)(F)F.[Br-]`: the Stability entry in series [20] is “Stable”.
